Data from ChEMBL document CHEMBL5058577, “EUbOPEN Chemogenomics Library 2 (Multiplex)” (2022).

System: U2OS
Assay: Multiplex assay against U2OS
Type: toxicity, cell-based
Conditions: human
Procedure, shortened: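 Values for tubulin, mitochondrial-mass and membrane-permeability phenotypes are per cents of cells with healthy nuclei. These cells were identified by CellPathfinder machine-learning gating of live cells that had been stained at seeding with Hoechst33342, BioTracker Green Microtubule Cytoskeleton Dye, MitoTracker Red and Annexin V Alexa Fluor 680 and imaged on a CQ1 microscope at 37°C and 5% CO2 after compound addition. The gating first set Hoechst high-intensity objects apart from normal cells, then split normal cells into healthy, pyknosed or fragmented nuclei, and pyknosed cells into mitotic or apoptotic.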

[1] = 12 h, 1 µM, compound concentration 1 uM, replicate 1
[2] = 12 h, 1 µM, compound concentration 1 uM, replicate 2
[3] = 12 h, 10 µM, compound concentration 10 uM, replicate 1
[4] = 12 h, 10 µM, compound concentration 10 uM, replicate 2
[5] = 24 h, 1 µM, compound concentration 1 uM, replicate 1
[6] = 24 h, 1 µM, compound concentration 1 uM, replicate 2
[7] = 24 h, 10 µM, compound concentration 10 uM, replicate 1
[8] = 24 h, 10 µM, compound concentration 10 uM, replicate 2
[9] = 48 h, 1 µM, compound concentration 1 uM, replicate 1
[10] = 48 h, 1 µM, compound concentration 1 uM, replicate 2
[11] = 48 h, 10 µM, compound concentration 10 uM, replicate 1
[12] = 48 h, 10 µM, compound concentration 10 uM, replicate 2

COc1cc(OC2CCN(C(C)=O)CC2)ccc1C(=O)N1CCC(N2C(=O)OCc3ccccc32)CC1
Population Apoptotic (%) [1]: 50% | Population Fragmented Nuclei (%) [1]: 22% | Population Healthy Nuclei (%) [1]: 67% | Population Hoechst High Intensity Objects (%) [1]: 0% | Population Membrane Permeable-Phenotype (%) [1]: 5% | Population Mitochondria Different-Phenotype (%) [1]: 3% | Population Mitotic Cells (%) [1]: 50% | Population Normal (%) [1]: 99% | Population Pyknosed Nuclei (%) [1]: 9% | Population Tubulin-Different-Phenotype (%) [1]: 3% | Total Cell Count [1]: 233 | Population Apoptotic (%) [2]: 66% | Population Fragmented Nuclei (%) [2]: 20% | Population Healthy Nuclei (%) [2]: 69% | Population Membrane Permeable-Phenotype (%) [2]: 11% | Population Mitochondria Different-Phenotype (%) [2]: 7% | Population Mitotic Cells (%) [2]: 33% | Population Tubulin-Different-Phenotype (%) [2]: 8% | Total Cell Count [2]: 130 | Population Apoptotic (%) [3]: 72% | Population Fragmented Nuclei (%) [3]: 23% | Population Healthy Nuclei (%) [3]: 62% | Population Hoechst High Intensity Objects (%) [3]: 6% | Population Membrane Permeable-Phenotype (%) [3]: 18% | Population Mitochondria Different-Phenotype (%) [3]: 6% | Population Mitotic Cells (%) [3]: 27% | Population Normal (%) [3]: 93% | Population Pyknosed Nuclei (%) [3]: 13% | Population Tubulin-Different-Phenotype (%) [3]: 12% | Total Cell Count [3]: 228 | Population Apoptotic (%) [4]: 87% | Population Fragmented Nuclei (%) [4]: 13% | Population Healthy Nuclei (%) [4]: 77% | Population Hoechst High Intensity Objects (%) [4]: 1% | Population Membrane Permeable-Phenotype (%) [4]: 21% | Population Mitochondria Different-Phenotype (%) [4]: 10% | Population Mitotic Cells (%) [4]: 12% | Population Normal (%) [4]: 98% | Population Pyknosed Nuclei (%) [4]: 9% | Population Tubulin-Different-Phenotype (%) [4]: 13% | Total Cell Count [4]: 85 | Population Apoptotic (%) [5]: 82% | Population Fragmented Nuclei (%) [5]: 20% | Population Healthy Nuclei (%) [5]: 71% | Population Hoechst High Intensity Objects (%) [5]: 1% | Population Membrane Permeable-Phenotype (%) [5]: 3% | Population Mitochondria Different-Phenotype (%) [5]: 2% | Population Mitotic Cells (%) [5]: 17% | Population Normal (%) [5]: 98% | Population Pyknosed Nuclei (%) [5]: 8% | Population Tubulin-Different-Phenotype (%) [5]: 2% | Total Cell Count [5]: 288 | Population Apoptotic (%) [6]: 76% | Population Fragmented Nuclei (%) [6]: 22% | Population Healthy Nuclei (%) [6]: 68% | Population Membrane Permeable-Phenotype (%) [6]: 7% | Population Mitochondria Different-Phenotype (%) [6]: 5% | Population Mitotic Cells (%) [6]: 23% | Population Tubulin-Different-Phenotype (%) [6]: 3% | Total Cell Count [6]: 163 | Population Apoptotic (%) [7]: 81% | Population Fragmented Nuclei (%) [7]: 21% | Population Healthy Nuclei (%) [7]: 60% | Population Hoechst High Intensity Objects (%) [7]: 5% | Population Membrane Permeable-Phenotype (%) [7]: 9% | Population Mitochondria Different-Phenotype (%) [7]: 9% | Population Mitotic Cells (%) [7]: 18% | Population Normal (%) [7]: 94% | Population Pyknosed Nuclei (%) [7]: 18% | Population Tubulin-Different-Phenotype (%) [7]: 4% | Total Cell Count [7]: 250 | Population Apoptotic (%) [8]: 71% | Population Fragmented Nuclei (%) [8]: 12% | Population Healthy Nuclei (%) [8]: 80% | Population Hoechst High Intensity Objects (%) [8]: 2% | Population Membrane Permeable-Phenotype (%) [8]: 10% | Population Mitochondria Different-Phenotype (%) [8]: 3% | Population Mitotic Cells (%) [8]: 28% | Population Normal (%) [8]: 97% | Population Pyknosed Nuclei (%) [8]: 7% | Population Tubulin-Different-Phenotype (%) [8]: 6% | Total Cell Count [8]: 99 | Population Apoptotic (%) [9]: 80% | Population Fragmented Nuclei (%) [9]: 17% | Population Healthy Nuclei (%) [9]: 77% | Population Hoechst High Intensity Objects (%) [9]: 3% | Population Membrane Permeable-Phenotype (%) [9]: 3% | Population Mitochondria Different-Phenotype (%) [9]: 1% | Population Mitotic Cells (%) [9]: 19% | Population Normal (%) [9]: 96% | Population Pyknosed Nuclei (%) [9]: 5% | Population Tubulin-Different-Phenotype (%) [9]: 2% | Total Cell Count [9]: 388 | Population Apoptotic (%) [10]: 65% | Population Fragmented Nuclei (%) [10]: 23% | Population Healthy Nuclei (%) [10]: 66% | Population Membrane Permeable-Phenotype (%) [10]: 10% | Population Mitochondria Different-Phenotype (%) [10]: 5% | Population Mitotic Cells (%) [10]: 35% | Population Pyknosed Nuclei (%) [10]: 9% | Population Tubulin-Different-Phenotype (%) [10]: 4% | Total Cell Count [10]: 213 | Population Apoptotic (%) [11]: 81% | Population Fragmented Nuclei (%) [11]: 19% | Population Healthy Nuclei (%) [11]: 66% | Population Hoechst High Intensity Objects (%) [11]: 5% | Population Membrane Permeable-Phenotype (%) [11]: 5% | Population Mitochondria Different-Phenotype (%) [11]: 4% | Population Mitotic Cells (%) [11]: 18% | Population Normal (%) [11]: 95% | Population Pyknosed Nuclei (%) [11]: 14% | Population Tubulin-Different-Phenotype (%) [11]: 3% | Total Cell Count [11]: 320 | Population Apoptotic (%) [12]: 100% | Population Fragmented Nuclei (%) [12]: 17% | Population Healthy Nuclei (%) [12]: 78% | Population Hoechst High Intensity Objects (%) [12]: 1% | Population Membrane Permeable-Phenotype (%) [12]: 14% | Population Mitochondria Different-Phenotype (%) [12]: 6% | Population Mitotic Cells (%) [12]: 0% | Population Normal (%) [12]: 98% | Population Pyknosed Nuclei (%) [12]: 3% | Population Tubulin-Different-Phenotype (%) [12]: 8% | Total Cell Count [12]: 130

CN(C)C(=O)Cn1cc(-c2ccc(-c3nnc4ccccn34)cc2)cn1
Population Apoptotic (%) [1]: 90% | Population Fragmented Nuclei (%) [1]: 25% | Population Healthy Nuclei (%) [1]: 66% | Population Hoechst High Intensity Objects (%) [1]: 1% | Population Membrane Permeable-Phenotype (%) [1]: 6% | Population Mitochondria Different-Phenotype (%) [1]: 1% | Population Mitotic Cells (%) [1]: 9% | Population Normal (%) [1]: 98% | Population Pyknosed Nuclei (%) [1]: 8% | Population Tubulin-Different-Phenotype (%) [1]: 3% | Total Cell Count [1]: 251 | Population Fragmented Nuclei (%) [2]: 22% | Population Healthy Nuclei (%) [2]: 68% | Population Hoechst High Intensity Objects (%) [2]: 0% | Population Membrane Permeable-Phenotype (%) [2]: 3% | Population Mitochondria Different-Phenotype (%) [2]: 6% | Population Normal (%) [2]: 99% | Population Pyknosed Nuclei (%) [2]: 9% | Population Tubulin-Different-Phenotype (%) [2]: 4% | Total Cell Count [2]: 123 | Population Apoptotic (%) [3]: 95% | Population Fragmented Nuclei (%) [3]: 26% | Population Healthy Nuclei (%) [3]: 65% | Population Hoechst High Intensity Objects (%) [3]: 1% | Population Membrane Permeable-Phenotype (%) [3]: 4% | Population Mitochondria Different-Phenotype (%) [3]: 1% | Population Mitotic Cells (%) [3]: 4% | Population Normal (%) [3]: 98% | Population Pyknosed Nuclei (%) [3]: 7% | Population Tubulin-Different-Phenotype (%) [3]: 3% | Total Cell Count [3]: 298 | Population Apoptotic (%) [4]: 90% | Population Fragmented Nuclei (%) [4]: 11% | Population Healthy Nuclei (%) [4]: 81% | Population Mitochondria Different-Phenotype (%) [4]: 0% | Population Mitotic Cells (%) [4]: 10% | Total Cell Count [4]: 140 | Population Apoptotic (%) [5]: 94% | Population Fragmented Nuclei (%) [5]: 22% | Population Healthy Nuclei (%) [5]: 71% | Population Hoechst High Intensity Objects (%) [5]: 0% | Population Membrane Permeable-Phenotype (%) [5]: 4% | Population Mitochondria Different-Phenotype (%) [5]: 2% | Population Mitotic Cells (%) [5]: 5% | Population Normal (%) [5]: 99% | Population Pyknosed Nuclei (%) [5]: 5% | Population Tubulin-Different-Phenotype (%) [5]: 1% | Total Cell Count [5]: 315 | Population Apoptotic (%) [6]: 100% | Population Fragmented Nuclei (%) [6]: 17% | Population Healthy Nuclei (%) [6]: 74% | Population Membrane Permeable-Phenotype (%) [6]: 7% | Population Mitochondria Different-Phenotype (%) [6]: 7% | Population Mitotic Cells (%) [6]: 0% | Population Normal (%) [6]: 100% | Population Pyknosed Nuclei (%) [6]: 8% | Population Tubulin-Different-Phenotype (%) [6]: 4% | Total Cell Count [6]: 131 | Population Apoptotic (%) [7]: 86% | Population Fragmented Nuclei (%) [7]: 22% | Population Healthy Nuclei (%) [7]: 66% | Population Hoechst High Intensity Objects (%) [7]: 2% | Population Membrane Permeable-Phenotype (%) [7]: 4% | Population Mitochondria Different-Phenotype (%) [7]: 1% | Population Mitotic Cells (%) [7]: 13% | Population Normal (%) [7]: 97% | Population Pyknosed Nuclei (%) [7]: 11% | Population Tubulin-Different-Phenotype (%) [7]: 2% | Total Cell Count [7]: 333 | Population Apoptotic (%) [8]: 87% | Population Fragmented Nuclei (%) [8]: 10% | Population Healthy Nuclei (%) [8]: 85% | Population Hoechst High Intensity Objects (%) [8]: 1% | Population Membrane Permeable-Phenotype (%) [8]: 7% | Population Mitotic Cells (%) [8]: 12% | Population Normal (%) [8]: 98% | Population Pyknosed Nuclei (%) [8]: 4% | Population Tubulin-Different-Phenotype (%) [8]: 3% | Total Cell Count [8]: 180 | Population Apoptotic (%) [9]: 87% | Population Fragmented Nuclei (%) [9]: 16% | Population Healthy Nuclei (%) [9]: 75% | Population Hoechst High Intensity Objects (%) [9]: 2% | Population Membrane Permeable-Phenotype (%) [9]: 4% | Population Mitochondria Different-Phenotype (%) [9]: 2% | Population Mitotic Cells (%) [9]: 12% | Population Normal (%) [9]: 97% | Population Pyknosed Nuclei (%) [9]: 7% | Population Tubulin-Different-Phenotype (%) [9]: 1% | Total Cell Count [9]: 426 | Population Apoptotic (%) [10]: 93% | Population Fragmented Nuclei (%) [10]: 11% | Population Healthy Nuclei (%) [10]: 67% | Population Membrane Permeable-Phenotype (%) [10]: 7% | Population Mitochondria Different-Phenotype (%) [10]: 3% | Population Mitotic Cells (%) [10]: 6% | Population Pyknosed Nuclei (%) [10]: 20% | Population Tubulin-Different-Phenotype (%) [10]: 3% | Total Cell Count [10]: 158 | Population Apoptotic (%) [11]: 95% | Population Fragmented Nuclei (%) [11]: 21% | Population Healthy Nuclei (%) [11]: 67% | Population Hoechst High Intensity Objects (%) [11]: 3% | Population Membrane Permeable-Phenotype (%) [11]: 8% | Population Mitochondria Different-Phenotype (%) [11]: 4% | Population Mitotic Cells (%) [11]: 4% | Population Normal (%) [11]: 96% | Population Pyknosed Nuclei (%) [11]: 11% | Population Tubulin-Different-Phenotype (%) [11]: 4% | Total Cell Count [11]: 418 | Population Apoptotic (%) [12]: 85% | Population Fragmented Nuclei (%) [12]: 8% | Population Healthy Nuclei (%) [12]: 81% | Population Hoechst High Intensity Objects (%) [12]: 2% | Population Membrane Permeable-Phenotype (%) [12]: 6% | Population Mitochondria Different-Phenotype (%) [12]: 2% | Population Mitotic Cells (%) [12]: 14% | Population Normal (%) [12]: 97% | Population Pyknosed Nuclei (%) [12]: 9% | Population Tubulin-Different-Phenotype (%) [12]: 2% | Total Cell Count [12]: 284
